Format in all cases: cell-based
Test [1] concerns the target Sodium- and chloride-dependent GABA transporter 1 (Mus musculus, UniProt P31648). Nature of the test: Inhibition of mouse GAT1 expressed in hamster BHK cells assessed as reduction in [3H]GABA uptake after 3 mins by scintillation counting method. As to conditions: read-out: Ki(app).
A further test addresses T1, GABA transporter 3 (Mus musculus, UniProt P31649).
T1 sequence (P31649 whole entry): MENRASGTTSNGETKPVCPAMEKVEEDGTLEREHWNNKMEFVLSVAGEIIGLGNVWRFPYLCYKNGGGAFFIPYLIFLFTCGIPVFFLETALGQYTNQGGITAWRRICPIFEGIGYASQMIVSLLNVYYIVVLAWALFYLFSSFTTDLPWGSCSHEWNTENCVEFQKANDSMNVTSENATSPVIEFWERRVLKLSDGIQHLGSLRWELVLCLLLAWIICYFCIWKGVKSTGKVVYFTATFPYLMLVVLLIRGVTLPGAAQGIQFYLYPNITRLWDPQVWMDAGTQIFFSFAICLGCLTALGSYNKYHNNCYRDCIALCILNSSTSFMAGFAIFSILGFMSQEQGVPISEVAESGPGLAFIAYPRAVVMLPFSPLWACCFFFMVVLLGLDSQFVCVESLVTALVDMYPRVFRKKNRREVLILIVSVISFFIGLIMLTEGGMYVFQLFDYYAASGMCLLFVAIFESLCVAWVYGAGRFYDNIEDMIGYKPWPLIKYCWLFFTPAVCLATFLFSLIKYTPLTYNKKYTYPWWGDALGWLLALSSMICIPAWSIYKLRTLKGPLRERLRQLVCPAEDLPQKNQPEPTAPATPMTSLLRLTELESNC
As to the kind of experiment: Inhibition of mouse GAT2 expressed in hamster BHK cells assessed as reduction in [3H]GABA uptake after 3 mins by scintillation counting method. The settings on record: read-out: Ki(app).

The next test addresses T2, GABA transporter 2 (Mus musculus, UniProt P31651).
T2 sequence (P31651 whole entry): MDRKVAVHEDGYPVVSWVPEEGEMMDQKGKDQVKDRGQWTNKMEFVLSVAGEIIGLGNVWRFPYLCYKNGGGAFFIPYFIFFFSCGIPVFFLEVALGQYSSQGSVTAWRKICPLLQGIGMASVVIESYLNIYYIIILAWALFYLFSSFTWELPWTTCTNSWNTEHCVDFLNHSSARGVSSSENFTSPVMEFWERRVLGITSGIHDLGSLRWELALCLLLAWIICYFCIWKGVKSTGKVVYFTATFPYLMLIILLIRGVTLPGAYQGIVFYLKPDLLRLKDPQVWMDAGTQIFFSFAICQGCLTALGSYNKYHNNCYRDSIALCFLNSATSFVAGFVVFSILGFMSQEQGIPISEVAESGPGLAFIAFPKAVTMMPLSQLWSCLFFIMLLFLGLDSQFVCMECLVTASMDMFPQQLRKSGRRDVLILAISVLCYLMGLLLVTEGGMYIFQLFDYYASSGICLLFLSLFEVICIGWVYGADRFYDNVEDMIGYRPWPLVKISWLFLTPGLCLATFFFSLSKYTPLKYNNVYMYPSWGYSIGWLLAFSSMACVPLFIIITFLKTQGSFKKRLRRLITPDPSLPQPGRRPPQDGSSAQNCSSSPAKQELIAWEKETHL
Nature of the test: Inhibition of mouse BGT1 expressed in hamster BHK cells assessed as reduction in [3H]GABA uptake after 3 mins by scintillation counting method. The settings on record: read-out: Ki(app).

The target in test [2] is Sodium- and chloride-dependent GABA transporter 3 (Homo sapiens, UniProt P48066, L314Q). As to the kind of experiment: Inhibition of human GAT3 L314Q mutant expresses in tsA201 cells assessed as reduction in [3H]GABA uptake after 3 mins by scintillation counting method. The method, boiled down: (§1)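 Site-directed mutant transporters transiently transfected (PolyFect) into tsA201 cells, plated and used about 24 h later. Cells were washed with HBSS containing 20 mM HEPES, 1 mM CaCl2 and 1 mM MgCl2, pH 7.4. Uptake of 30 nM [3H]GABA was run with varied inhibitor concentrations for 3 min at 37 °C, then three ice-cold washes and scintillation counting. IC50 was taken from variable-slope sigmoidal fits. Triplicates, at least three independent experiments.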
Chain of Sodium- and chloride-dependent GABA transporter 3 (Homo sapiens, UniProt P48066, L314Q) (P48066 whole entry L314Q): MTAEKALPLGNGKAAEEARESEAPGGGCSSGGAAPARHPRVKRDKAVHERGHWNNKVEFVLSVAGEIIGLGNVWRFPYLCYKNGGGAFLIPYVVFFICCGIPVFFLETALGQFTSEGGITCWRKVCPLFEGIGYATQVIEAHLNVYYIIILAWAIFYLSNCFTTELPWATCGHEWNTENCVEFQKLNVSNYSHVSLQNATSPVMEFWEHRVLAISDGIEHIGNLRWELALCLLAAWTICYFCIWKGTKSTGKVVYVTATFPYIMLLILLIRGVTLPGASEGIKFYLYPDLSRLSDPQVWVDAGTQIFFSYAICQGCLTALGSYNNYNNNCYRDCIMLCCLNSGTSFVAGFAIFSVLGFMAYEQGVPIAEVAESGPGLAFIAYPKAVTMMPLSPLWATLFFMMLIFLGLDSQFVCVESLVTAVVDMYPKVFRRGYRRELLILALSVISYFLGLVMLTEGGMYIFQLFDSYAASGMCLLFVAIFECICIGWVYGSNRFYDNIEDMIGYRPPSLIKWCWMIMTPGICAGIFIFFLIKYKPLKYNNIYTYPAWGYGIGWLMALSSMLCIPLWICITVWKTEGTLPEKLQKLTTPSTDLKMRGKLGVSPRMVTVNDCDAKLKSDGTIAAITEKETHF

For test [3], the target named is Sodium- and chloride-dependent GABA transporter 3 (Homo sapiens, UniProt P48066, S468Y). Nature of the test: Inhibition of human GAT3 S468Y mutant expresses in tsA201 cells assessed as reduction in [3H]GABA uptake after 3 mins by scintillation counting method. In short, it runs like this: as §1
Chain of Sodium- and chloride-dependent GABA transporter 3 (Homo sapiens, UniProt P48066, S468Y) (P48066 whole entry S468Y): as the sequence (P48066 whole entry L314Q) above, with Q314L, S468Y counted along it

Consider `COc1ccccc1C1(O)CCN(CCCn2c3ccccc3c3ccccc32)CC1`, for which the Ki in test [1] amounted to 19 µM; at GABA transporter 3 it was 41 µM; on GABA transporter 2 it was 1400 nM.
The IC50 is the concentration at which inhibition is half-maximal. Take `NCCCC(=O)O` [GAMMA-AMINOBUTYRIC ACID]: the IC50 came out at 4 µM in test [2] and 1000 nM in test [3].

Source of the values: ChEMBL document CHEMBL4028872, “Structure-Activity Relationship, Pharmacological Characterization, and Molecular Modeling of Noncompetitive Inhibitors of the Betaine/γ-Aminobutyric Acid Transporter 1 (BGT1)” (J Med Chem, 2017).
